{"source": "ChEMBL document CHEMBL4145554", "about": "“Structure-activity relationships of talaumidin derivatives: Their neurite-outgrowth promotion in vitro and optic nerve regeneration in vivo” (Eur J Med Chem, 2018)", "note": "The source made the active and inactive calls. The rule behind the calls is not given here.", "data": [{"tested_on": "Mus musculus", "assay": "In vivo neurite-outgrowth promoting activity in C57BL/6 mouse assessed as regeneration of injured optic nerve by measuring GAP-43 positive axons extending over injury site at 30 uM measured 2 weeks post optic nerve injury by fluorescence microscopic method", "format": "functional, organism-based", "in_short": "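Male mice, 9 weeks old, anesthetized with intraperitoneal sodium pentobarbital (30e40 mg/kg); optic nerve crushed with forceps 1 mm behind the eyeball. Longitudinal […] cryosections (OCT) stained with anti-GAP43 (1:250) plus fluorescent secondary; regenerating axons counted manually at […] from injury site, ≥8 sections per condition, 6 mice/group; Dunnett's t-test versus injury.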", "values": [{"smiles": "COc1cc([C@H]2O[C@H](c3ccc4c(c3)OCO4)[C@@H](C)[C@@H]2C)ccc1O", "Activity": "Active"}, {"smiles": "COc1cc(C2OC(c3ccc4c(c3)OCO4)C(C)C2C)ccc1O", "note": "(racemic)", "Activity": "Active"}]}, {"tested_on": "PC-12", "assay": "Neurite-outgrowth promoting activity in NGF-differentiated rat PC12 cells assessed as increase in neurite length at 30 uM after 4 days by methylene blue staining based phase contrast microscopic method", "format": "functional, cell-based", "in_short": "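Cells seeded at 8 × 10^3 cells/cm2 in DMEM/10% HS/5% FBS/antibiotics, 24 h, 37 °C, 5% CO2; medium then switched to DMEM/2% HS/1% FBS with test sample plus 2 ng/mL NGF for 4 days, triplicate wells. Fixed in 4% paraformaldehyde, methylene blue stained; longest neurite of 5 differentiated cells in 5 random images per well measured, ≥100 cells per sample; Dunnett's t-test.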", "values": [{"smiles": "C[C@@H]1[C@H](C)CO[C@@H]1c1ccc2c(c1)OCO2", "Activity": "inactive"}, {"smiles": "Cc1ccc(-c2oc(-c3ccc(C)cc3)c(C)c2C)cc1", "Activity": "Active"}, {"smiles": "C[C@@H]1[C@H](C)[C@H](c2ccc(O)cc2)O[C@@H]1c1ccc(O)cc1", "Activity": "Active"}, {"smiles": "COc1ccc(-c2oc(-c3ccc(OC)cc3)c(C)c2C)cc1", "Activity": "Active"}, {"smiles": "Cc1ccc([C@H]2O[C@@H](c3ccc(C)cc3)[C@@H](C)[C@H]2C)cc1", "Activity": "Active"}, {"smiles": "c1cc2c(cc1[C@@H]1CC[C@H](c3ccc4c(c3)OCO4)O1)OCO2", "Activity": "Active"}, {"smiles": "Cc1c(-c2ccc(O)cc2)oc(-c2ccc(O)cc2)c1C", "Activity": "Active"}, {"smiles": "COc1cc([C@H]2O[C@@H](c3ccc4c(c3)OCO4)[C@@H](C)[C@H]2C)ccc1O", "Activity": "Active"}, {"smiles": "COc1cc([C@H]2O[C@@H](c3ccc(O)c(OC)c3)[C@@H](C)[C@H]2C)ccc1O", "Activity": "Active"}, {"smiles": "COc1cc([C@H]2O[C@H](c3ccc4c(c3)OCO4)[C@@H](C)[C@@H]2C)ccc1O", "Activity": "Active"}, {"smiles": "Cc1c(-c2ccc3c(c2)OCO3)oc(-c2ccc3c(c2)OCO3)c1C", "Activity": "Active"}, {"smiles": "COc1cc(-c2oc(-c3ccc(O)c(OC)c3)c(C)c2C)ccc1O", "Activity": "Active"}, {"smiles": "COc1cc(-c2oc(-c3ccc4c(c3)OCO4)c(C)c2C)ccc1O", "Activity": "Active"}, {"smiles": "COc1ccc([C@H]2O[C@@H](c3ccc(OC)cc3)[C@@H](C)[C@H]2C)cc1", "Activity": "Active"}, {"smiles": "COc1cc(C2OC(c3ccc4c(c3)OCO4)C(C)C2C)ccc1O", "note": "(racemic)", "Activity": "Active"}]}]}
